Experimental data reported in ChEMBL document CHEMBL4513216, “Probing the Open Global Health Chemical Diversity Library for Multistage-Active Starting Points for Next-Generation Antimalarials” (ACS Infect Dis, 2020).

Test: Toxicity liver stage against HepG2, at 10uM
Type: cell-based
Parameters: test concentration 10 uM, cell line HepG2-A16-CD81EGFP
Conditions: human, HepG2-A16-CD81EGFP cells; read-out: INHIBITION
In short: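 Uninfected HepG2-A16-CD81EGFP cells, 3 × 10^3 per well, 1536-well, plated on prespotted compound at 10 μM final, parasite-free screening media added to match infected plates; puromycin 10 μM positive, DMSO 0.5% negative; run in parallel with 48 h PbLuc assay at 37 °C, 5% CO2; viability by CellTiter-Glo luminescence, normalized to controls.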

| SMILES | cytotoxicity at 10 µM [%] |
| --- | --- |
| CC(=O)N1CCC(N[C@@H]2CO[C@H](CNC(=O)C3CCCC3)[C@H]2O)CC1 | -2.17 |
| O=C1CO[C@H]2CN(C3CCOCC3)C[C@H]2N1Cc1ccccn1 | 0.566 |
| Nc1nnc(SCc2cc(=O)n3c4c(sc3n2)CCCC4)[nH]1 | -4.19 |
| O=C1CN(C(=O)c2ccc(F)cc2)CC(O)CN1Cc1cccs1 (stereo not given) | -67.7 |
| COC1CCN(C(=O)C2CCCC2)CC(=O)N(C)c2ccccc21 (stereo not given) | -8.88 |
| CC(=O)Nc1ccc(Oc2ccc3c(c2)OCO3)nc1 | -8.6 |
| O=c1cc2c(nn1CN1CCC(c3ccccc3)CC1)CCC2 | -8.49 |
| Cc1cc(=O)n2c(n1)SCC2CC(=O)NCc1cc(-c2ccco2)on1 (stereo not given) | -15.6 |
| Cn1cc(S(=O)(=O)NCC2CCN(C(=O)Oc3ccccc3)CC2)cn1 | -8.36 |
| COc1ccc(C[C@H]2CN(C(=O)CS(C)(=O)=O)CC[C@H]2OC)cc1 | 2.64 |
| CN1C[C@H](COCC2CC2)[C@H]2CCN(Cc3ccco3)CC[C@H]2C1=O | -4.84 |
| CC(C)n1c(C(=O)N2CCCC2)nc2c1CCN(c1ncccn1)C2 | -6.72 |
| CC(=O)N1CCC(c2cc3c(ncn3C)c(-c3cnn(C)c3)n2)CC1 | 0.472 |
| CN(C)C(=O)COCC1C[C@@H]2OCCN(Cc3ccco3)[C@H]2C1 (stereo not given in full) | 11.9 |
| CCc1noc(-c2ccc(SCC(=O)O)nc2)n1 | -10.9 |
| CC(=O)N1CCC2(CC1)CC(Oc1ccccc1)CO2 (stereo not given) | -8.77 |
| O=C(NCc1ccnc(C2CCCOC2)n1)c1cccs1 (stereo not given) | 0.44 |
| c1ccc(CN2CCCC(c3nccnc3-n3ccnc3)C2)cc1 (stereo not given) | -4.56 |
| Cc1ccc(-c2nnc(SCC(=O)O)n2-c2ccc(C)cc2)cc1 | -3.53 |
| CC(=O)N1CCC(Cc2cnc(-c3c(C)nn(C)c3C)cn2)C1 (stereo not given) | -7.31 |
| CCN(CC)CCNc1ncc(-c2cc(C)no2)c(-c2ccoc2C)n1 | -4.94 |
| CC1c2cc(F)ccc2CCN1C(=O)c1[nH]c(=O)[nH]c(=O)c1N (stereo not given) | 7.78 |
| CN(Cc1ccc(C#N)cc1)C(=O)c1ccn(C)c(=O)c1 | -2.81 |
| Cc1ccccc1CC(=O)NCCNc1nccc(C(F)(F)F)n1 | 7.64 |
| CN(C)C(=O)c1cccc(Nc2cnn(C)c2)c1 | 5.42 |
| COc1ccc(Cl)cc1NCC(=O)N(Cc1ccncc1)C1CC1 | 13.7 |
| CN(Cc1ccco1)C(=O)CN1C(=O)c2ccccc2C1=O | -2.96 |

| SMILES | cytotoxicity at 10 µM [%] |
| --- | --- |
| CC(C)c1noc(CN2CCN(C(=O)OC(C)(C)C)C(C)C2)n1 (stereo not given) | 2.24 |
| CC(NC(=O)CCc1nc(-c2nnc[nH]2)no1)c1ccc(F)cc1F (stereo not given) | -2.05 |
| CC(C)COC(=O)N1CCCN(C(=O)c2ccnc(N(C)C)c2)CC1 | -15.1 |
| Cc1ccc(-c2ccc(C(=O)NCCC(=O)N(C)C)c(F)c2)cc1 | -0.0916 |
| NC(=O)C(CNC(=O)CCc1ccccc1)Cc1ccc(F)cc1 (stereo not given) | 6.62 |
| CCn1ccnc1CN1CCN(Cc2cccnc2)CC1C (stereo not given) | -0.191 |
| CCOC(C)C(=O)N(C)C1CCN(c2ccc(OC)cc2)CC1 (stereo not given) | -1.57 |
| COc1ccc(NC(C)c2ccc(C#N)cc2)cc1N1CCCC1=O (stereo not given) | -7.43 |
| Cc1ccc(CN(C(=O)C(C)NC(N)=O)C2CC2)cc1C (stereo not given) | 7.47 |
| Cc1n[nH]c(C2CN(C(=O)c3cc(C)sc3C)CCO2)n1 (stereo not given) | 3.35 |
| CNC(=O)c1sc(C2CCCC2)nc1C | 13.1 |
| CCc1nsc(N2CCCN(C(=O)c3ccc(OC)cc3)CC2)n1 | 4.05 |
| O=C(NCCn1ccnc1)NCc1ccc(N2CCCCCC2)nc1 | 19 |
| CC(C)(C)S(=O)(=O)c1ccc(N2CCC(n3cncn3)CC2)cn1 | 3.94 |
| COCCCC(=O)N(C)c1ccc(F)c(Cl)c1 | -0.577 |
| Cc1nc(COc2ccc(N(C)S(C)(=O)=O)cc2)sc1C | -2.75 |
| Cc1cc(CN(C)C(=O)C2CCCN(C(=O)c3ccc(Cl)cc3)C2)no1 (stereo not given) | -15.6 |
| COCCN1CCc2ncnc(N(C)C)c2CC1 | -0.025 |
| CC(C)N(C)Cc1cc(=O)n2c(n1)CN(C(=O)c1cnccn1)CCC2 | -3.02 |
| Cc1cc(C(=O)N2CC[C@@H]3CN(c4ncccn4)CCO[C@@H]3C2)c(C)o1 | 3.52 |
| Cn1nnc2c1CCN(Cc1ccccc1)C2COCC1CC1 (stereo not given) | 3.24 |
| O=C(C1CCOC1)N1C[C@H]2CN(Cc3ccccn3)C[C@H]2C1 (stereo not given in full) | 1.03 |
| O=C(CCc1cc2n(n1)CCN(Cc1ccncc1)C2)N1CCCC1 | -7.97 |
| Cc1nc(C2CCNCC2)cc(N(C)Cc2cc3cc(F)ccc3[nH]2)n1 | -10.7 |
| CSc1ccccc1C(C(=O)O)N1CCN(Cc2ccccn2)CC1 (stereo not given) | -36.2 |
| Cc1nc(CN2CCCC(CCc3ccc(F)cc3F)C2)c[nH]1 (stereo not given) | -9.67 |
| CC(CN1CCOCC1)NCC1CCN(c2cnn(C)c(=O)c2)CC1 (stereo not given) | -9.93 |

| SMILES | cytotoxicity at 10 µM [%] |
| --- | --- |
| CC(C)c1cc(N2CCC(CCC(=O)NC3CC3)CC2)n2nccc2n1 | -9.12 |
| CC(=O)N1CCCCC1c1nc2c(c(N3CCCCC3)n1)CN(C)CC2 (stereo not given) | -0.0788 |
| c1ccc(COc2cccc(CNC3CCc4ncnn4C3)c2)cc1 (stereo not given) | -13.7 |
| Cc1cn2c(n1)CCC(NC(=O)CCn1cncn1)C2 (stereo not given) | -5.72 |
| CC(C)(C)NC(=O)NC(=O)CNC(C)(C)c1ccc2c(c1)OCCO2 | -8.72 |
| Cc1nc(CNC(=O)NCCc2ccc(N(C)C)cc2)cs1 | -11.6 |
| Cc1csc(C2CCCN(C(=O)c3cnc[nH]3)C2)n1 (stereo not given) | -10.7 |
| CC(C)c1nc2n(n1)CC(NCc1nnc(-c3ccco3)o1)CC2 (stereo not given) | -9.78 |
| CC(CNC(=O)Nc1cn[nH]c1)N1CCc2ccccc2C1 (stereo not given) | -0.289 |
| CCc1noc(C)c1C(=O)N(C)Cc1ncc(C)c(OC)c1C | -1.06 |
| CN1CCN(C(=O)CC2CCN(CCc3ccccn3)CC2)CC1 | -2.89 |
| CCn1nc(C(=O)N2CCCC(n3cncn3)C2)ccc1=O (stereo not given) | -3.3 |
| CCOC(=O)[C@]12CCCN(Cc3cccs3)C[C@H]1CN(CCOC)C2 | 5.13 |
| Fc1ccc(N2CCC3(CC2)CC(OCc2cccnc2)CO3)cc1 (stereo not given) | 9.81 |
| c1csc(CN2Cc3nc(CN4CCCC4)oc3C2)c1 | 4.59 |
| COCCCN1CCCC12CCN(Cc1cccnc1OC)CC2 | 11.8 |
| Cn1ccnc1CN1CCC2(CC(=O)N(c3cncnc3)C2)C1 (stereo not given) | -0.799 |
| COCC(=O)N1CC[C@@H]2O[C@H](COCc3ccncc3)CC[C@@H]21 | 2.6 |
| CS(=O)(=O)N1C[C@H]2CCCN(Cc3nccs3)[C@H]2C1 | -1.65 |
| CCN(C)c1ncc2c(c1C(=O)O)CCN(C1CCOC1)C2 (stereo not given) | 11.5 |
| O=C1CC(c2ccncc2)C2(CCN(C(=O)c3ccc[nH]3)CC2)N1 (stereo not given) | 3.78 |
| CCc1cnc(N2CC[C@H]3[C@@H]2CCC(=O)N3c2ccccc2)nc1 | -6.18 |
| COCC1Cn2nnc(-c3cnn(C)c3)c2CN1Cc1ccsc1 (stereo not given) | 2.11 |
| COCCN1C(=O)C[C@H]2[C@H]1CCN2Cc1cccc(C#N)c1 | 2.55 |
| c1c(CN2CCCC2)nc2n1CCNC2 | 9.94 |
| Cc1nc(C)c(CNCC2(COc3cccnc3)C[C@@H](O)[C@@H](O)C2)s1 (stereo not given in full) | -1.36 |
